# Screens as filed in PubChem.
# A selection: hits, their analogues and other compounds. The true share with any hit is near 3.7%.
# E-selectin induc: induces E-selectin expression in human endothelial cells; HUVEC E-selectin immunofluorescence imaging; normalized: neutral wells 0, TNF-alpha wells 100; activation, % at 7.58 µM; 0.37% of 260,000 active; AID 686992;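 active = mean E-selectin-positive cell signal at least 10% of the positive control, reached in at least 60% of replicates, without over 20% cell loss; inconclusive = no rule given, readout overlaps actives, possibly toxicity-flagged; inactive = the rest, including those meeting only one limit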
#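 System: HUVEC / Compound: single concentration / Signal: immunofluorescence imaging / Read-out: percent E-selectin-positive cells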
# ERAP1 inh: blocks human ERAP1 aminopeptidase activity; 0.15% of 340,000 active; AID 652197; recombinant ERAP1, Leu-AMC fluorescence, 60 min; inhibition, % at 10.7 µM; Q9NZ08;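 active = mean replicate inhibition of at least 30%, or all replicates individually reaching that 30% level; inactive = mean below 30% and not every replicate reaching it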
# Target sequence (Q9NZ08 whole entry, looked up): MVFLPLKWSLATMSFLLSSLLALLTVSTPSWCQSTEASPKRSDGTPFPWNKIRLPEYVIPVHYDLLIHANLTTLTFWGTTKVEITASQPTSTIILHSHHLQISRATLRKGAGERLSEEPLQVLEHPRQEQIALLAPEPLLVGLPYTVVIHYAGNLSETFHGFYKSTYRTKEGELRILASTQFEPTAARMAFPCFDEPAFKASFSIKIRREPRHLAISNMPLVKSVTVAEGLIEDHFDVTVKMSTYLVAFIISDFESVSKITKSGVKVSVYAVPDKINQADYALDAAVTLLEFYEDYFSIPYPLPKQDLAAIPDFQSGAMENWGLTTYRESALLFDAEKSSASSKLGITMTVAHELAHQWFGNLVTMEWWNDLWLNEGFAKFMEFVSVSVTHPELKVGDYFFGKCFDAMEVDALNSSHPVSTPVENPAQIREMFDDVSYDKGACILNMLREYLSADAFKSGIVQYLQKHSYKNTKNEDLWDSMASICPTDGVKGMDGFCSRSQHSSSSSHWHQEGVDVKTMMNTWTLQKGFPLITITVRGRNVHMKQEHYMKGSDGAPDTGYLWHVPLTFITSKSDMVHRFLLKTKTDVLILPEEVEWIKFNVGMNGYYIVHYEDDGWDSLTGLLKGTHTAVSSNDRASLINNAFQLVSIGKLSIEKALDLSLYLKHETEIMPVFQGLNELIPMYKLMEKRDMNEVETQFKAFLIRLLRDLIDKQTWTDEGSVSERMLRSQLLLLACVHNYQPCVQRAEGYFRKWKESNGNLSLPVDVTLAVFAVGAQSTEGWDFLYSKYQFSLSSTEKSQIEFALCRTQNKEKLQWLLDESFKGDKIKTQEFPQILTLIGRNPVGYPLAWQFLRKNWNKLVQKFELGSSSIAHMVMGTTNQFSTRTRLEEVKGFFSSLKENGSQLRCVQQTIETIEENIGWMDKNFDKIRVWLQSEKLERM
# CFTR F508del cor: CFTR F508del correction in bronchial cells; CFBE cells, YFP halide quenching; stimulated with forskolin plus potentiator P3; % fluorescence drop versus neutral controls; activity (quench increase), % at 7.58 µM; 0.36% of 350,000 active; AID 720511;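 active = mean added fluorescence quench of at least 8% versus neutral control, with both replicates also reaching 8%; inconclusive = only one of the mean or replicate conditions met; inactive = mean below 8% and not both replicates reaching 8%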;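 also: cells transiently co-express mutant CFTR-F508del with the halide-sensitive YFP; corrector assay measuring rescue of mutant channel to the surface after 24 h compound exposure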
# DENV2 CPE rescue: DENV2-induced cell death inhibition | DENV2-infected cells, cytopathic effect rescue, plate reader | CPE inhibition, % at 9.99 µM | 1.7% of 350,000 active | AID 651640; in the data active = CPE inhibition above about 20%, passing the limit was not always enough; inconclusive = no clear call, values can overlap the other calls; tested in BHK-21 cells
# FGF22 binding: FGF22 (human) thermal shift binding; recombinant FGF22 thermal shift, SYPRO orange fluorescence; percent of sucrose octasulfate shift, DMSO zero; AID 651658; activity (Tm shift, normalised), % at 9.99 µM; 1.5% of 340,000 active; Q9HCT0;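 active = mean Tm shift, scaled 0 neutral to 100 positive control, at about 1.3% or above, every replicate too, limit read from the data; inconclusive = no clear call, values can overlap the other calls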
# Numbers stand for hits; . = inactive; ? = inconclusive; / = not tested or not shown; + = active, no number; ! = a repeat was not active.
SMILES,E-selectin induc,ERAP1 inh,CFTR F508del cor,DENV2 CPE rescue,FGF22 binding
O=C1CCCC/C=C\C[C@H](CC(=O)N(CCO)Cc2ccccc2)C(=O)NC[C@H](c2ccccc2)O1,.,.,.,129.7,.
O=C(C[C@@H]1CC[C@@H](NC(=O)Nc2ccc3c(c2)OCO3)[C@@H](CO)O1)NCc1ccc2c(c1)OCO2,.,.,.,29.1,.
CO[C@H]1CN(C)C(=O)c2cc(NC(=O)Nc3ccc(Cl)cc3)ccc2OC[C@H](C)NC[C@H]1C,66,/,.,/,/
C[C@@H]1CN([C@@H](C)CO)C(=O)c2cccc(NC(=O)Nc3ccccc3)c2O[C@H]1CN(C)C(=O)Nc1ccc(C(F)(F)F)cc1,.,.,.,.,.
C[C@@H]1CN([C@H](C)CO)C(=O)Cc2cc(NC(=O)CCCCCC(=O)Nc3ccccc3N)ccc2O[C@@H]1CN(C)Cc1ccc(C(F)(F)F)cc1,.,.,.,80.7,.
COc1ccc2c3c([nH]c2c1)[C@H](CO)N(C(=O)NC1CCCC1)CC31CN(S(C)(=O)=O)C1,.,.,.,.,.
Nc1ccccc1C(=O)N1O[C@@H]2C=C[C@H]1C2,.,.,8.6,.,.
COC(=O)[C@@H]1CCCN1C(=O)CCc1nnc(CCc2c[nH]c3ccccc23)o1,.,.,.,.,.
Cc1noc(C)c1S(=O)(=O)N(C)C[C@H]1Oc2ccc(NS(=O)(=O)c3cn(C)cn3)cc2CC(=O)N([C@@H](C)CO)C[C@H]1C,.,.,.,.,.
Cc1noc(C)c1S(=O)(=O)N(C)C[C@H]1OCCCC[C@@H](C)Oc2ccc(NS(=O)(=O)c3ccc(Cl)cc3)cc2C(=O)N([C@@H](C)CO)C[C@@H]1C,.,.,.,31,.
COc1cccc(-c2cnc3c(c2)C(=O)N([C@H](C)CO)C[C@H](C)[C@@H](CN(C)C(C)=O)O3)c1,.,.,.,32,.
COc1ccc2c3c([nH]c2c1)[C@H](CO)N(S(C)(=O)=O)CC31CCN(C(=O)CN(C)C)CC1,.,/,.,.,/
COc1cc(OC)c2c(-c3cccc(-c4ccc(C(F)(F)F)cc4)c3)cc(=O)oc2c1,/,/,.,.,.
O=C(c1ccccc1)N1CC[C@@H]2[C@H]1c1cc(C#Cc3cccnc3)ccc1N[C@@H]2CO,.,.,.,.,.
CCCNC(=O)[C@H]1[C@H](CO)[C@H]2Cn3c(ccc(-c4cccnc4)c3=O)[C@@H]1N2C(=O)Nc1ccccc1,.,.,.,.,.
COc1ccccc1C/C(N)=N/OC(=O)c1cccs1,.,.,.,.,.
CC(C)NC(=O)Nc1ccc2c(c1)C(=O)N([C@H](C)CO)C[C@@H](C)[C@@H](CN(C)Cc1ccccc1)OCCCC[C@H](C)O2,.,.,.,.,.
C[C@H](CO)N1C[C@H](C)[C@@H](CN(C)C(=O)Nc2ccc(C(F)(F)F)cc2)Oc2ncc(-c3cccnc3)cc2C1=O,.,.,.,30,.
CC(C)NC(=O)Nc1ccc2c(c1)CC(=O)N([C@@H](C)CO)C[C@@H](C)[C@@H](CN(C)Cc1ccc(C(=O)O)cc1)O2,.,.,.,?,.
CC(C)NC(=O)N(C)C[C@H]1Oc2c(NS(=O)(=O)c3ccc(Cl)cc3)cccc2C(=O)N([C@H](C)CO)C[C@@H]1C,/,.,.,?,.
Cc1nc2ccn(Cc3ccccc3)c(=O)c2cc1C(=O)N1CCN(c2ccccc2)CC1,/,.,.,25.6,.
COc1ccc(S(=O)(=O)Nc2ccc3c(c2)C(=O)N([C@H](C)CO)C[C@@H](C)[C@H](CN(C)Cc2ccc(Cl)c(Cl)c2)OCCCC[C@H](C)O3)cc1,.,/,.,.,.
O=C(NCc1ccc(F)cc1)[C@H]1[C@H](CO)[C@H]2Cn3c(cccc3=O)[C@@H]1N2CC1CCCC1,.,.,/,43,.
CC(C)(C)NC(=O)c1nn(Cc2ccccc2)c(=O)c2ccccc12,.,.,.,.,43
Nc1nc(SCC(=O)O)[nH]c(=O)c1NC(=O)c1ccccc1F,/,.,.,.,43
SMILES,E-selectin induc,ERAP1 inh,CFTR F508del cor,DENV2 CPE rescue,FGF22 binding
Cn1c(=O)c([N+](=O)[O-])c(-n2ccnc2)c2ccccc21,.,.,.,.,.
COc1ccc(S(=O)(=O)N(C)C[C@H]2OCCCC[C@H](C)Oc3ccc(NS(=O)(=O)c4cccs4)cc3C(=O)N([C@H](C)CO)C[C@H]2C)cc1,.,.,.,63.1,.
CCCC(=O)Nc1ccc2c(c1)OC[C@@H](C)N(CCC)C[C@H](C)[C@H](OC)CN(C)C2=O,.,.,.,.,.
CCNC(=O)[C@@H]1[C@@H](CO)[C@@H]2Cn3c(ccc(/C=C/c4ccccc4)c3=O)[C@H]1N2C(=O)C1CCCC1,.,.,.,.,/
O=C1CCCCN1CC(=O)N1CCCC(Nc2ccc(F)c(F)c2)C1 (stereo not drawn),/,.,.,.,.
COC(=O)NCc1ccc(Cl)c(Cl)c1,/,.,/,/,/
CS(=O)(=O)c1nc(S(=O)(=O)c2ccc(Cl)cc2)c(N2CCC3(CC2)OCCO3)s1,.,.,.,.,.
C[C@H]1CN([C@@H](C)CO)C(=O)c2cc(NS(C)(=O)=O)ccc2O[C@@H]1CN(C)S(C)(=O)=O,.,.,.,.,.
C[C@@H]1CCCCO[C@@H](CN(C)S(=O)(=O)c2cn(C)cn2)[C@H](C)CN([C@@H](C)CO)C(=O)c2cc(N(C)C)ccc2O1,.,.,.,52.9,.
C[C@H](CO)N1C[C@H](C)[C@@H](CN(C)Cc2ccc(C(F)(F)F)cc2)Oc2c(NS(=O)(=O)c3cccs3)cccc2C1=O,.,.,.,.,.
COc1ccc(/C=N\NC(=O)c2ccccc2)cc1COc1ccc(F)cc1,.,.,.,.,.
O=C(C[C@@H]1CC[C@H](NC(=O)c2ccc3c(c2)OCO3)[C@@H](CO)O1)NCc1ccc(F)cc1,.,.,.,31.6!,.
COc1ccc(S(=O)(=O)NNC(=O)C2CC(c3cccnc3)=NO2)cc1 (stereo not drawn),/,.,.,.,43.6
CN1C(=O)c2cc(NC(=O)Cc3ccccc3)ccc2OC[C@@H]2O[C@H](CC(=O)NCc3ccc(Cl)cc3)CC[C@H]21,.,/,10,.,.
O=S(=O)(N1CCCCCC1)N1CCN(S(=O)(=O)N2CCCCC2)CC1,/,.,.,.,.
CC(=O)N1CC2(C1)[C@H](c1ccccc1)[C@H](CO)N2CC1CCOCC1,.,.,.,.,.
CO[C@@H]1CN(C)C(=O)c2cc(NS(C)(=O)=O)ccc2OC[C@@H](C)N(C)C[C@@H]1C,.,.,.,.,.
CC(=O)N1CC2(C1)[C@H](c1ccc(-c3ccc(F)cc3)cc1)[C@H](CO)N2C(C)=O,.,.,.,82.5,.
CC(C)CN1C(=O)CN(S(C)(=O)=O)CC1(C)C(=O)NC(C)C (stereo not drawn),.,.,.,27.4,.
O=C(C[C@@H]1CC[C@H]2[C@@H](COC[C@@H](O)CN2C(=O)c2ccncc2)O1)NCc1ccc(-c2ccccc2)cc1,.,.,.,+,/
O=S(=O)(Cc1ccccc1)N1CC2(C1)[C@H](c1ccccc1)[C@@H](CO)N2CC1CCOCC1,.,.,.,27,.
CC(C)c1ccc(CNC(=O)C(=O)Nc2nccs2)cc1,/,.,.,.,43.5
C[C@@H]1CN([C@@H](C)CO)C(=O)c2cc(NC(=O)CCCCCC(=O)Nc3ccccc3N)ccc2O[C@H]1CN(C)C(=O)Nc1ccc2c(c1)OCO2,104.7,.,.,.,.
